# Laboratory results reported in ChEMBL document CHEMBL1152560, “Substituted 2-arylbenzothiazoles as kinase inhibitors: hit-to-lead optimization” (Bioorg Med Chem, 2009).
# Columns and labels:
# [1] = target: T1, Ephrin type-B receptor 4 (Homo sapiens) (UniProt P54760); assay: Residual activity of EPHB4 at 0.1 uM by microplate scintillation counting
# T1 sequence (whole entry): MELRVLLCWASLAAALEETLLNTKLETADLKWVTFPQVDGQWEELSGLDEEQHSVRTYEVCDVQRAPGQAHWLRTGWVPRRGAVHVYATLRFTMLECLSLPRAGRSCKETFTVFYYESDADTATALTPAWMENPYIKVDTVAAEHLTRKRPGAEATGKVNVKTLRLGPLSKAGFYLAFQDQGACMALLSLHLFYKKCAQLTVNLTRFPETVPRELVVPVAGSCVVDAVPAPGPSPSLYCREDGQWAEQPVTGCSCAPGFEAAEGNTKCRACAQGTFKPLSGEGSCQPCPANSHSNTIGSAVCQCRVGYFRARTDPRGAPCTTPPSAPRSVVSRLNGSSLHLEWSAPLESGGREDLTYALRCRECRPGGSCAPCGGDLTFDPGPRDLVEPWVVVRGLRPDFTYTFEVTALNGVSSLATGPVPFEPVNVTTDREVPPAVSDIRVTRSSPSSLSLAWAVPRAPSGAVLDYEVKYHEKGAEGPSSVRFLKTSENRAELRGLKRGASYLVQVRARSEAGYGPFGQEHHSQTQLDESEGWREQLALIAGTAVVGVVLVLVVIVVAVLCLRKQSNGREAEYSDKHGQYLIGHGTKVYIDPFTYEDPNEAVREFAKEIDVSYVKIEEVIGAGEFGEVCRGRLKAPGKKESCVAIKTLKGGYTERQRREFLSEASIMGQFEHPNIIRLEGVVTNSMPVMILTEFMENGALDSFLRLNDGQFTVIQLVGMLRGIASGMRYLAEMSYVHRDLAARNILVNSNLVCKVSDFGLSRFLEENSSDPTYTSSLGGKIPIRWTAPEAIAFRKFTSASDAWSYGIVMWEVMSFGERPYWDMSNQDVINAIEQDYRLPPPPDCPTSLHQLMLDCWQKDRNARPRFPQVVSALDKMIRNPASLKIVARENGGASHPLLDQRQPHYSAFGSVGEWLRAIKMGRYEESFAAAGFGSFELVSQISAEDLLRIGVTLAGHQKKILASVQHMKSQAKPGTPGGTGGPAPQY
# Aurora kinase B [2] = target: T2, Aurora kinase B (Homo sapiens, UniProt Q96GD4); assay: Inhibition of Aurora-B by microplate scintillation counting
# T2 sequence (Q96GD4 whole entry): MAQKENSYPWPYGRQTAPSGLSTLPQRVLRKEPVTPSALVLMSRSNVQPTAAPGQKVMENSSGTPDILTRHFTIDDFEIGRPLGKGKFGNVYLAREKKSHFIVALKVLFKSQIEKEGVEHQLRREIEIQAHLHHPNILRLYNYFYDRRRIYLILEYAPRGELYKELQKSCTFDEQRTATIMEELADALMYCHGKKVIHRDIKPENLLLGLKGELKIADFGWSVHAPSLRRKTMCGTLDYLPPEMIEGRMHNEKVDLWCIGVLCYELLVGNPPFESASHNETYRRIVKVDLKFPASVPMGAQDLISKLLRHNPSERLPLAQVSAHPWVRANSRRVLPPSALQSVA
# Procedure, shortened: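 Substrates: tetra(LRRWSLG) for Aurora A/B; poly(Ala,Glu,Lys,Tyr)6:2:5:1 for PDGFRβ; poly(Glu,Tyr)4:1 for TIE2 and VEGFR2. Stopped with 2% H3PO4.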
# Aurora kinase B [3] = target: T2, Aurora kinase B; assay: Residual activity of Aurora-B at 1 uM by microplate scintillation counting
# [4] = target: T3, Interleukin-1 receptor-associated kinase 4 (Homo sapiens) (UniProt Q9NWZ3); assay: Residual activity of IRAK4 at 0.1 uM by microplate scintillation counting
# T3 sequence (whole entry): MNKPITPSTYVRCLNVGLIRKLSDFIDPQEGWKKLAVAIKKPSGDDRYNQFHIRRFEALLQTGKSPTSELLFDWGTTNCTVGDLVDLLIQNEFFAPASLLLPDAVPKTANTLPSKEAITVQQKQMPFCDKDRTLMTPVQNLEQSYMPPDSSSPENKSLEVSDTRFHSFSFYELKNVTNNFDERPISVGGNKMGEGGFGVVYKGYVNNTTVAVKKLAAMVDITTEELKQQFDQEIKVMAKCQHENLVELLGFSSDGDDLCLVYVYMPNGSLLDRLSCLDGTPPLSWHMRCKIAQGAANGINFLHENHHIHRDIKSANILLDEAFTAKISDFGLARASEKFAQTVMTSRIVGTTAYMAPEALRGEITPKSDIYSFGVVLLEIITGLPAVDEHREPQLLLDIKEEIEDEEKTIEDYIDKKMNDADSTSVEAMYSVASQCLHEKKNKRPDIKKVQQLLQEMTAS
# [5] = target: Serine/threonine-protein kinase PLK2 (Homo sapiens) (UniProt Q9NYY3); assay: Residual activity of SNK at 0.1 uM by microplate scintillation counting
# Serine/threonine-protein kinase PLK2 (Homo sapiens), sequence (Q9NYY3 whole entry, looked up): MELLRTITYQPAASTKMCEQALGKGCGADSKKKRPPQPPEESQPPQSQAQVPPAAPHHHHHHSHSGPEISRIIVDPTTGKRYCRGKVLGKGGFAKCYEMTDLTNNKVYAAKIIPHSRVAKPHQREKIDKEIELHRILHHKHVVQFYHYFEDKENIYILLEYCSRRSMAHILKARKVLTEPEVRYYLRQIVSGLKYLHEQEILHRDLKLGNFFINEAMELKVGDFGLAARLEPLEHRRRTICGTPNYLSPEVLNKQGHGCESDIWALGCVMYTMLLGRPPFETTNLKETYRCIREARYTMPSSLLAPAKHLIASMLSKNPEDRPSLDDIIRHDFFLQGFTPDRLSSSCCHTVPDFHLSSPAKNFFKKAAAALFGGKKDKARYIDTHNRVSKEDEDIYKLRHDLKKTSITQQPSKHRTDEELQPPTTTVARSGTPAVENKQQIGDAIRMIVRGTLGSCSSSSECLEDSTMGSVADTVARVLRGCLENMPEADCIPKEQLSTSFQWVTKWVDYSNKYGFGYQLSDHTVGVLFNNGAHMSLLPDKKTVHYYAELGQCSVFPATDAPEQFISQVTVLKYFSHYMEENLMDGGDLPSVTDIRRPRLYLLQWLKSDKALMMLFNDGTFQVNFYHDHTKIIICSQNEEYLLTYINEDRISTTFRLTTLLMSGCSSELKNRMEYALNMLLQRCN
# [6] = target: Serine/threonine-protein kinase pim-2 (Homo sapiens) (UniProt Q9P1W9); assay: Residual activity of PIM2 at 10 uM by microplate scintillation counting
# Serine/threonine-protein kinase pim-2 (Homo sapiens), sequence (Q9P1W9 whole entry, looked up): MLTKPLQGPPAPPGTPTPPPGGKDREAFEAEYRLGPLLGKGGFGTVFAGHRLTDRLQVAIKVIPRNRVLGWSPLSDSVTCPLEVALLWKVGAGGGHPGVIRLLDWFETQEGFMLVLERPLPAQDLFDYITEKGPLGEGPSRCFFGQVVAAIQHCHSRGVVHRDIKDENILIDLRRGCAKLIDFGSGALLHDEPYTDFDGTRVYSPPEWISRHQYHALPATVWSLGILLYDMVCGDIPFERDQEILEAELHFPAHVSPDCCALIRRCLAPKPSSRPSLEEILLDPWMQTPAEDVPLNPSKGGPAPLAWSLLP
# [7] = target: T4, Testis-specific serine/threonine-protein kinase 2 (Homo sapiens) (UniProt Q96PF2); assay: Residual activity of TSK2 at 0.1 uM by microplate scintillation counting
# T4 sequence (whole entry): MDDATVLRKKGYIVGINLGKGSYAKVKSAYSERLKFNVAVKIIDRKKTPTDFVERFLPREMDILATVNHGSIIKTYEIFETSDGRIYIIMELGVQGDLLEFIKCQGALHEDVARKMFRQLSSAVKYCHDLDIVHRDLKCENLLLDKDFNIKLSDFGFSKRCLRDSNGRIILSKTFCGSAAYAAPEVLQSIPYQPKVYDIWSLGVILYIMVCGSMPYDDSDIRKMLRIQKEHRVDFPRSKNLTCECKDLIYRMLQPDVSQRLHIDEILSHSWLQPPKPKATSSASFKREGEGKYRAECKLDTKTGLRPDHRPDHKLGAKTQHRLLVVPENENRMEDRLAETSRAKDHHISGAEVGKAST
# [8] = target: T5, Eukaryotic elongation factor 2 kinase (Homo sapiens) (UniProt O00418); assay: Residual activity of EEF2K at 10 uM by microplate scintillation counting
# T5 sequence (whole entry): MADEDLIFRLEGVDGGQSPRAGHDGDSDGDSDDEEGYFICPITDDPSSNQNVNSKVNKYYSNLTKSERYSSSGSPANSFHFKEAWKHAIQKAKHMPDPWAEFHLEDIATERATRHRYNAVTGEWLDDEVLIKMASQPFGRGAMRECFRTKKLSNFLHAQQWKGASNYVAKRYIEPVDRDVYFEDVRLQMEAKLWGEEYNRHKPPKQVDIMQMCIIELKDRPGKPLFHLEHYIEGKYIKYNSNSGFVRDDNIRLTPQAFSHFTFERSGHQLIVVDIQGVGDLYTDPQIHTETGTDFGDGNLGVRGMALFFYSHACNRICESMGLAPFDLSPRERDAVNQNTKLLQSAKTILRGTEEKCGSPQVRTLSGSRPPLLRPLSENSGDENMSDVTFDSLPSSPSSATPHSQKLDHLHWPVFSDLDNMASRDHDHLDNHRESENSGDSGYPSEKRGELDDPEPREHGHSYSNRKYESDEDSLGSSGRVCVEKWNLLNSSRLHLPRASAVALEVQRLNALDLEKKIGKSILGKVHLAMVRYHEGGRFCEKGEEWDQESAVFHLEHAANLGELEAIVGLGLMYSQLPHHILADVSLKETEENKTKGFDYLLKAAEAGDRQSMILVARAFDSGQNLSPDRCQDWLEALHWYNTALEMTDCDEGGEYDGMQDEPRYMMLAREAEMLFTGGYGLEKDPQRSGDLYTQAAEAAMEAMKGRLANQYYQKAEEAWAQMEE
# [9] = target: MAP kinase-activated protein kinase 3 (Homo sapiens) (UniProt Q16644); assay: Residual activity of MAPKAPK3 at 0.1 uM by microplate scintillation counting
# MAP kinase-activated protein kinase 3 (Homo sapiens), sequence (Q16644 whole entry, looked up): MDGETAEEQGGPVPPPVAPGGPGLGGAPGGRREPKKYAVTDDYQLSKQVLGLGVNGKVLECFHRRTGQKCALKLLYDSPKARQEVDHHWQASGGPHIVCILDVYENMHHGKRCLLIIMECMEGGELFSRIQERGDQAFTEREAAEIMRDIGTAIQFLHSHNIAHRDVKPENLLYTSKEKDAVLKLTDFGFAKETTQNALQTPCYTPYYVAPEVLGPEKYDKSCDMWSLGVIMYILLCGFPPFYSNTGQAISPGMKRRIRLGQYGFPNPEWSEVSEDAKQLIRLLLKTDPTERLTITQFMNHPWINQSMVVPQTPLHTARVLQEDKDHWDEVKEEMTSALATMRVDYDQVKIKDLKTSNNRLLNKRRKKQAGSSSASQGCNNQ
residual activity [1],IC50 (Aurora kinase B [2]),residual activity (Aurora kinase B [3]),residual activity [4],residual activity [5],residual activity [6],residual activity [7],residual activity [8],residual activity [9],SMILES
98%,162 nM,24%,96%,108%,113%,101%,104%,93%,COc1cc2c(Oc3ccc(-c4nc5ccccc5s4)cc3)ncnc2cc1OCCCN1CCCC1
98%,130 nM,20%,101%,89%,85%,96%,120%,94%,COc1cc2c(Oc3ccc(-c4nc5ccccc5s4)cc3F)ncnc2cc1OCCCN1CCN(C)CC1
108%,63 nM,18%,100%,89%,73%,97%,91%,91%,COc1cc2c(Oc3ccc(-c4nc5ccccc5s4)cc3)ncnc2cc1OCCCN1CCN(C)CC1
